# Measurements from ChEMBL document CHEMBL4651341, “The discovery of a novel series of compounds with single-dose efficacy against juvenile and adult Schistosoma species” (PLoS Negl Trop Dis, 2021).
# What was measured:
# [1] = Mean plasma concentration at 4h in Swiss albino male mice at […] per compound (administered orally in a mixture of 5 compounds to 3 mice) assessed by LCMS/MS.; type: ADME, organism-based; details: mouse, po
# [2] = Partition coefficient of compound between n-octanol and PBS (pH7.4); type: physicochemical; details: octanol/water, pH 7.4
# Procedure, shortened: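 Shake-flask method using octanol and PBS pH 7.4, each pre-saturated with the other. Compound was shaken 2 h at 850 rpm, 25 °C, then the phases were separated by centrifugation and both layers diluted and analysed by LC-MS/MS. LogD = log(octanol AUC × relative dilution / buffer AUC).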
# [3] = Concentration of drug in plasma at 4h following oral drug adminstration at given dose. Determined by LCMS/MS; type: ADME, organism-based; details: CD1, mouse
# Procedure, shortened: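 Plasma sampled from the mice of the efficacy experiments, each animal sampled once: one animal per group at 1, 4 and 8 h, two per group at 24 h. Plasma prepared by acetonitrile protein precipitation and analysed by LC-MS against a 10-point calibration line spiked in blank matrix, with QCs at three or more levels.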
# Schistosoma mansoni [4] = assay: Percentage of worms remaining following treatment of female CD1 mice infected with S. mansoni worms (21 day old - juvenile or 42 day old - adult) with compound by oral gavage. Worms were recovered by portal perfusion with citrate saline 8-14 days post treatment and counted. Percentages are from a mean of 5 or 6 animals.; type: functional, Mus musculus; design: concentration or dose not given beside the values
# Procedure, shortened: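 Female CD1 mice were infected subcutaneously with 150 cercariae and treated at day 21 (juvenile) or day 42 (adult). Single oral gavage, or two doses 12 h apart, given in 7% Tween-80/3% ethanol/water (sonicated) or in 1:19 DMSO:corn oil. Controls received vehicle only. Worm recoveries are group means, n = 5–6.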
# [5] = Concentration required to kill 50% HepG2 cells as detected by MTT staining; type: toxicity, cell-based; details: homo sapiens, read-out: TC50 (the source's name)
# [6] = Mean oral bioavailability in Swiss albino male mice at […] per compound (administered in a mixture of 5 compounds to 3 mice) assessed by LCMS/MS.; also: dose 2.5 mg/kg; type: ADME, organism-based; details: mouse, in vivo
# [7] = Mean time to peak plasma concentration in Swiss albino male mice at […] per compound (administered orally in a mixture of 5 compounds to 3 mice) assessed by LCMS/MS.; type: ADME, organism-based; details: mouse, po
# [8] = Plasma protein binding determined at 10uM by LC-MS/MS.; type: ADME, cell-free
# Procedure, shortened: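 Equilibrium dialysis of plasma spiked at 10 µM (0.1% DMSO) against PBS pH 7.4, 6 h at 37 °C, duplicates. Both chambers analysed by LC-MS/MS after acetonitrile precipitation. % free = buffer/plasma area ratio; recovery also calculated.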
# [9] = Mean AUC inf in Swiss albino male mice at 1 mg/kg per compound (administered iv in a mixture of 5 compounds to 3 mice) assessed by LCMS/MS.; type: ADME, organism-based; details: male, Swiss albino, mouse, in vivo
# Procedure, shortened: (§1)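 Male Swiss albino mice (~30 g), 3 per experiment, mostly dosed as mixtures of 5 compounds iv via the lateral tail vein. Vehicle: 10% DMSO/90% 50 mM Na2HPO4 with 0.5% Tween-80. Blood sampled at 5, 15, 30 min and 1, 2, 4, 8, 24 h. Plasma stored at −20 °C and quantified by LC-MS after acetonitrile precipitation.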
# [10] = Mean observed clearance in Swiss albino male mice at 1 mg/kg per compound (administered iv in a mixture of 5 compounds to 3 mice) assessed by LCMS/MS.; type: ADME, organism-based; details: male, Swiss albino, mouse, in vivo, read-out: Clearance (converted); procedure, shortened: as §1
# [11] = Mean volume of distribution at steady state in Swiss albino male mice at 1 mg/kg per compound (administered iv in a mixture of 5 compounds to 3 mice) assessed by LCMS/MS.; type: ADME, organism-based; details: mouse, in vivo, read-out: Volume
# Procedure, shortened: (§2)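 Male Swiss albino mice (~30 g), 3 per experiment, mostly dosed as mixtures of 5 compounds iv via the lateral tail vein. Vehicle: 10% DMSO/90% 50 mM Na2HPO4 with 0.5% Tween-80. Plasma stored at −20 °C and quantified by LC-MS after acetonitrile precipitation.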
# [12] = Mean half-life in Swiss albino male mice at 1 mg/kg per compound (administered iv in a mixture of 5 compounds to 3 mice) assessed by LCMS/MS.; type: ADME, organism-based; details: mouse, in vivo; procedure, shortened: as §2
# [13] = Mean plasma concentration at 24h in Swiss albino male mice at […] per compound (administered orally in a mixture of 5 compounds to 3 mice) assessed by LCMS/MS.; type: ADME, organism-based; details: mouse, po
# [14] = Percentage of parent compound remaining after incubation for 30 minutes with cyropreserved human hepatocytes at a concentration of 1uM compound and 1 million cells/uL, determined by LCMS/MS; type: ADME, tissue-based, Hepatocyte; details: cryopreserved human hepatocytes, read-out: Stability
# Procedure, shortened: (§3)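 Compound was incubated at 1 µM final (2 µM working solution mixed 1:1 with hepatocyte suspension) in supplemented KHB pH 7.4. Conditions: 37 °C, 5% CO2, gentle mixing, duplicates. Reaction quenched with ice-cold acetonitrile containing standard; analysed by LC-MS/MS. % remaining = AUC at t / AUC at T0.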
# [15] = Percentage of parent compound remaining after incubation for 30 minutes with cyropreserved mouse hepatocytes at a concentration of 1uM compound and […], determined by LCMS; type: ADME, tissue-based, Hepatocyte; details: cryopreserved mouse hepatocytes, read-out: Stability; procedure, shortened: as §3
# [16] = Solubility at 25 degC of compound (diluted from DMSO) in PBS at pH 7.4 determined after 24h (1h sonication, 22h shaking, 1h sonication) by LCMS/MS; type: physicochemical
# Schistosoma mansoni [17] = assay: Concentration required to kill 50% of 42 day old worms 5 days after drug treatment.; type: functional, organism-based; details: Puerto Rican, 120 h
# Procedure, shortened: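 Adult S. mansoni were perfused from CD1 mice 6 weeks post-infection and washed. They were cultured 3 pairs per well in 1 mL DMEM with 2 mM glutamine, penicillin/streptomycin and 10% FCS […] at 37 °C, 5% CO2. Viability of individual worms was scored on day 5 (120 h).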
# Schistosoma mansoni [18] = assay: Concentration required to kill 50% of 21 day old worms 5 days after drug treatment.; type: functional, organism-based; details: Puerto Rican, 120 h
# Procedure, shortened: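 Juvenile S. mansoni (Puerto Rican strain) were perfused from CD1 mice 3 weeks post-infection and washed. They were cultured 6–8 per well in 200 µL DMEM with 2 mM glutamine, penicillin/streptomycin and 10% FCS at 37 °C, 5% CO2. Viability of individual worms was scored on day 5 after dosing (120 h).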
# [19] = Percentage of parent compound remaining after incubation for 90 minutes with cyropreserved human hepatocytes at a concentration of 1uM compound and 1 million cells/uL, determined by LCMS/MS; type: ADME, tissue-based, Hepatocyte; details: cryopreserved human hepatocytes, read-out: Stability; procedure, shortened: as §3
# [20] = Percentage of parent compound remaining after incubation for 90 minutes with cyropreserved mouse hepatocytes at a concentration of 1uM compound and […], determined by LCMS; type: ADME, tissue-based, Hepatocyte; details: cryopreserved mouse hepatocytes, read-out: Stability; procedure, shortened: as §3
# [21] = Plasma protein binding determined at 1uM by LC-MS/MS.; type: ADME, cell-free
# [22] = Concentration required to kill 50% MRC-5 cells as detected by Alamar blue staining; type: toxicity, cell-based, MRC5; details: homo sapiens, read-out: TC50 (the source's name)
# Schistosoma haematobium = assay: Concentration required to kill 50% of 84 day old worms 5 days after drug treatment.; type: functional, organism-based; details: Egyptian, 120 h
# [23] = male, Swiss albino, read-out: Bioavailability
Compound,concentration at 4 h [1] [ng/mL],Lipophilicity [2],CC50 [5] [nM],Tmax [7] [min],Binding ([8]; mouse) [%],"bioavailability [6, 23] [%]",AUC(0-inf) [9] [ng·h/mL],clearance [10] [mL/min/kg],Vd [11] [L/kg],half-life [12] [min],concentration at 24 h [13] [ng/mL],"remaining at 0.5 h, 1 µM [14] [%]","remaining at 0.5 h, 1 µM [15] [%]",solubility kinetic at 24 h [16] [µM],EC50 (Schistosoma mansoni [17]) [nM],EC50 (Schistosoma mansoni [18]) [nM],Binding ([21]; mouse) [%],other results
Fc1ccc(-c2cn3c(-c4ccc5[nH]ncc5c4F)c(C(F)(F)F)nc3cn2)cc1C(F)(F)F,298,5.29 =,16600,,,,,,,,,,,,,,,concentration at 4 h [3]: 1500 ng/mL; Efficacy (Schistosoma mansoni [4]): 1.84%
Fc1ccc(-c2cn3c(-c4ccc5[nH]ncc5c4F)c(C(F)(F)F)nc3cn2)cc1C(F)(F)C(F)(F)F,359,5.6 =,11700,120,100,,,,,,,,,,,,,bioavailability [6]: 170%; concentration at 4 h [3]: 556 ng/mL; Efficacy (Schistosoma mansoni [4]): 1.84%
CC(C)c1nc2cnc(-c3cccc(C(F)(F)F)c3)cn2c1-c1ccc2[nH]ncc2c1F,194,4.56 =,15100,30,99.975,63.2,929,9.15,3.44,362,18,83.1,93.9,1.52,30.7,51.7,,Binding ([8]; human): 99.997%
CC(C)c1cc(-c2cn3c(-c4ccc5[nH]ncc5c4F)c(C(C)C)nc3cn2)ccc1F,119,,11000,30,,64,558,15,4.48,341,4.17,,,0.784,3.98,4.96,,"remaining at 1.5 h, 1 µM [19]: 37.7%; remaining at 1.5 h, 1 µM [20]: 46.2%"
Oc1ccc(-c2c(C(F)(F)F)nc3cnc(-c4cccc(C(F)(F)F)c4)cn23)c(F)c1,43.9,4.84 =,,15,99.965,58.4,203,41.2,9.55,268,1.9,,58.7,17.1,< 48.8,< 443,100,
CC(C)c1nn2cnc(-c3cccc(C(F)(F)F)c3)cc2c1-c1c(F)cc(O)cc1F,12.5,5.11 =,8400,15,100,14.5,195,42.8,3.67,95.4,0.1,68.4,95.9,91.9,21.9,< 12.2,,Binding ([8]; human): 100%
Oc1ccc(-c2cnc3cnc(-c4cccc(C(F)(F)F)c4)cn23)c(F)c1,0.1,4.95 =,,15,,,49.9,168,1.33,10.3,0.1,31,32.9,2,2320,2120,99.76,Binding ([21]; human): 99.88%; CC50 [22]: > 38300 nM
CCc1nc2cnc(-c3cccc(C(F)(F)F)c3)cn2c1-c1ccc(O)cc1F,4.15,3.76 =,18700,15,99.87,7.35,144,58.2,2.17,33.6,0.1,,39,17.5,< 140,85.9,,EC50 (Schistosoma haematobium): 151 nM; CC50 [22]: 17500 nM
COc1cc(-c2c(C(C)C)nc3cnc(-c4cccc(C(F)(F)F)c4)cn23)cc2cn[nH]c12,130,5.49 =,,30,99.95,84.8,490,17,6.81,446,10.5,,68,0.643,428,527,100,EC50 (Schistosoma haematobium): 149 nM
